≈ marks a conversion by molar mass, not a printed value.
Tests used:
HT-29 [1] = assay: Cytotoxicity against human HT-29 cells assessed inhibition of cell proliferation after 3 days by MTT assay; conditions: HT-29, 72 h
HEK293 = assay: Cytotoxicity against HEK293 cells assessed inhibition of cell proliferation after 3 days by MTT assay; conditions: Homo sapiens, HEK293, 72 h
MCF7 = assay: Cytotoxicity against human MCF7 cells assessed inhibition of cell proliferation after 3 days by MTT assay; conditions: MCF7, 72 h
[2] = Selectivity ratio of IC50 for HEK293 cells to IC50 for human HT-29 cells; assay type: ADME, cell-based; conditions: HEK293 cells versus HT-29 cells, read-out: Ratio IC50
[3] = Selectivity ratio of IC50 for HEK293 cells to IC50 for human MCF7 cells; assay type: ADME, cell-based; conditions: HEK293 cells versus MCF7 cells, read-out: Ratio IC50
HT-29 [4] = assay: Down regulation of c-Myc gene expression in human HT-29 cells at 10 ug/mL after 48 hrs by RT-qPCR analysis relative to control; assay type: functional
Procedure, shortened: (§1)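 HT-29 or MCF-7 cells grown to 70–80% confluence, serum-starved 24 h, then exposed to compound in DMSO for 48 h; DMSO-only control. Total RNA extracted and transcript measured by RT-qPCR, normalized to β-actin and expressed as percentage of control. At least three measurements; mean ± SEM; one-sample t-test.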

HT-29 [5] = assay: Down regulation of VEGF gene expression in human HT-29 cells at 10 ug/mL after 48 hrs by RT-qPCR analysis relative to control; assay type: functional
Procedure, shortened: as §1

HT-29 [6] = assay: Down regulation of hTERT gene expression in human HT-29 cells at 10 ug/mL after 48 hrs by RT-qPCR analysis relative to control; assay type: functional
Procedure, shortened: as §1

HT-29 [7] = assay: Inhibition of VEGF protein secretion in human HT-29 cells at 10 ug/mL after 72 hrs by ELISA relative to control; assay type: functional; parameters: scale not given: the % may be the effect or the level left

Structure (SMILES) | IC50 (HT-29 [1]) [µg/mL] | IC50 (HEK293) [µg/mL] | IC50 (MCF7) [µg/mL] | selectivity ratio [2] | selectivity ratio [3] | Activity (HT-29 [4]) [%] | Activity (HT-29 [5]) [%] | Activity (HT-29 [6]) [%] | Activity (HT-29 [7]) [%]
Oc1cccc(/C=C/c2cccc(O)c2)c1 | 25.9 (≈ 122 µM) | 21 (≈ 98.9 µM) | 21 (≈ 98.9 µM) | 0.8 | 1 | – | – | – | –
COc1cccc(/C=C/c2ccc(N)cc2)c1 | 16.1 (≈ 71.5 µM) | 18 (≈ 79.9 µM) | 52 (≈ 231 µM) | 1.1 | 0.3 | 74 | 100 | 81 | 74
Nc1cccc(/C=C/c2ccccc2)c1 | 12.9 (≈ 66.1 µM) | 84 (≈ 430 µM) | 14 (≈ 71.7 µM) | 6.5 | 6 | 100 | 100 | 100 | 77
COc1ccccc1/C=C/c1cccc(O)c1 | 17 (≈ 75.1 µM) | 24 (≈ 106 µM) | 24.3 (≈ 107 µM) | 1.4 | 1 | 100 | 77 | 52 | 69
Nc1ccc(/C=C/c2ccc(O)cc2)cc1 | 30.6 (≈ 145 µM) | 0.8 (≈ 3.79 µM) | 2.2 (≈ 10.4 µM) | 0.03 | 0.4 | – | – | – | –
Oc1ccc(/C=C/c2ccccc2O)cc1 | 22 (≈ 104 µM) | 17.5 (≈ 82.5 µM) | 21 (≈ 98.9 µM) | 0.8 | 0.8 | – | – | – | –
COc1ccc(/C=C/c2ccccc2N)cc1 | 73 (≈ 324 µM) | 0.6 (≈ 2.66 µM) | 0.4 (≈ 1.78 µM) | < 0.1 | 1.4 | – | – | – | –
COc1ccccc1/C=C/c1ccccc1O | 23 (≈ 102 µM) | 15 (≈ 66.3 µM) | 17.9 (≈ 79.1 µM) | 0.7 | 0.8 | – | – | – | –
COc1cccc(/C=C/c2cccc(O)c2)c1 | 11.5 (≈ 50.8 µM) | 19 (≈ 84 µM) | 13 (≈ 57.5 µM) | 1.6 | 1.5 | 59 | 60 | 41 | 65
COc1ccccc1/C=C/c1ccc(O)cc1 | 24 (≈ 106 µM) | 41 (≈ 181 µM) | 19 (≈ 84 µM) | 1.7 | 2.2 | 100 | 46 | 100 | 67
Nc1cccc(/C=C/c2ccc(O)cc2)c1 | 51 (≈ 241 µM) | 7 (≈ 33.1 µM) | 6 (≈ 28.4 µM) | 0.1 | 1.2 | – | – | – | –
Nc1ccccc1/C=C/c1ccccc1 | 17 (≈ 87.1 µM) | 1.3 (≈ 6.66 µM) | 1.4 (≈ 7.17 µM) | 0.1 | 0.9 | 100 | 100 | 59 | 59
Nc1ccc(/C=C/c2cccc(O)c2)cc1 | 42 (≈ 199 µM) | 25 (≈ 118 µM) | 24.8 (≈ 117 µM) | 0.6 | 1 | – | – | – | –
Nc1ccc(/C=C/c2ccccc2O)cc1 | 37 (≈ 175 µM) | 21.4 (≈ 101 µM) | 23 (≈ 109 µM) | 0.6 | 1 | – | – | – | –
COc1ccc(/C=C/c2cccc(N)c2)cc1 | 16.3 (≈ 72.4 µM) | 11 (≈ 48.8 µM) | 23 (≈ 102 µM) | 0.7 | 0.5 | 100 | 89 | 96 | 73
CCCCCCCCCCCC(=O)Nc1ccc(/C=C/c2ccccc2)cc1 | > 100 | 10 (≈ 26.5 µM) | 5.8 (≈ 15.4 µM) | < 0.1 | 1.7 | – | – | – | –
Oc1ccccc1/C=C/c1ccccc1O | 25 (≈ 118 µM) | 24.3 (≈ 114 µM) | 23 (≈ 108 µM) | 0.9 | 1.1 | – | – | – | –
Nc1ccccc1/C=C/c1ccccc1O | 36 (≈ 170 µM) | 27 (≈ 128 µM) | 39 (≈ 185 µM) | 0.7 | 0.7 | – | – | – | –
CCCCCCCCCCCC(=O)Nc1cccc(/C=C/c2ccccc2)c1 | > 100 | 11.6 (≈ 30.7 µM) | 3.5 (≈ 9.27 µM) | < 0.1 | 3.3 | – | – | – | –

Structure (SMILES) | IC50 (HT-29 [1]) [µg/mL] | IC50 (HEK293) [µg/mL] | IC50 (MCF7) [µg/mL] | selectivity ratio [2] | selectivity ratio [3] | Activity (HT-29 [4]) [%] | Activity (HT-29 [5]) [%] | Activity (HT-29 [6]) [%] | Activity (HT-29 [7]) [%]
Oc1cccc(/C=C/c2ccccc2O)c1 | 27 (≈ 127 µM) | 18 (≈ 84.8 µM) | 20.1 (≈ 94.7 µM) | 0.7 | 0.9 | – | – | – | –
CCCCCCCCCCCC(=O)Nc1ccccc1/C=C/c1ccccc1 | 2.5 (≈ 6.62 µM) | 16 (≈ 42.4 µM) | 12 (≈ 31.8 µM) | 6.4 | 1.3 | 45 | 37 | 53 | 79
COc1ccccc1/C=C/c1ccccc1N | > 100 | 2.1 (≈ 9.32 µM) | > 100 | < 0.1 | < 0.1 | – | – | – | –
Nc1ccccc1/C=C/c1cccc(O)c1 | 30 (≈ 142 µM) | 20 (≈ 94.7 µM) | 17 (≈ 80.5 µM) | 0.7 | 1.2 | – | – | – | –
COc1ccccc1/C=C/c1cccc(N)c1 | 25.3 (≈ 112 µM) | 45 (≈ 200 µM) | 38.7 (≈ 172 µM) | 1.8 | 1.2 | 45 | 67 | 52 | 75
Nc1cccc(/C=C/c2cccc(O)c2)c1 | 43 (≈ 204 µM) | > 100 | 54 (≈ 256 µM) | > 2.3 | > 1.8 | 54 | 52 | 58 | 92
COc1cccc(/C=C/c2cccc(N)c2)c1 | 19.6 (≈ 87 µM) | 16 (≈ 71 µM) | 34 (≈ 151 µM) | 0.8 | 0.5 | 34 | 23 | 100 | 73
COc1cccc(/C=C/c2ccccc2O)c1 | 26 (≈ 115 µM) | 20 (≈ 88.4 µM) | 18 (≈ 79.5 µM) | 0.8 | 1.1 | – | – | – | –
Nc1ccccc1/C=C/c1ccc(O)cc1 | > 100 | 7 (≈ 33.1 µM) | 79 (≈ 374 µM) | < 0.1 | < 0.1 | – | – | – | –
COc1ccccc1/C=C/c1ccc(N)cc1 | 22 (≈ 97.7 µM) | 1 (≈ 4.44 µM) | 3.2 (≈ 14.2 µM) | < 0.1 | 0.3 | – | – | – | –
COc1cccc(/C=C/c2ccccc2N)c1 | 21.2 (≈ 94.1 µM) | 0.5 (≈ 2.22 µM) | 6.1 (≈ 27.1 µM) | < 0.1 | < 0.1 | 79 | 100 | 35 | 51
COc1ccc(/C=C/c2ccc(O)cc2)cc1 | 17.4 (≈ 76.9 µM) | 3.9 (≈ 17.2 µM) | 11.3 (≈ 49.9 µM) | 0.2 | 0.3 | – | – | – | –
Nc1cccc(/C=C/c2ccccc2O)c1 | 30.4 (≈ 144 µM) | 96 (≈ 454 µM) | 24.7 (≈ 117 µM) | 3.2 | 3.9 | 37 | 38 | 52 | 76
COc1ccc(/C=C/c2cccc(O)c2)cc1 | 22 (≈ 97.2 µM) | 24 (≈ 106 µM) | 21 (≈ 92.8 µM) | 1.1 | 1.1 | 46 | 38 | 48 | 73
COc1ccc(/C=C/c2ccccc2O)cc1 [2-hydroxy-4'-methoxystilbene] | 10 (≈ 44.2 µM) | 21 (≈ 92.8 µM) | 17 (≈ 75.1 µM) | 2.1 | 1.2 | 58 | 41 | 72 | 69
Oc1ccc(/C=C/c2cccc(O)c2)cc1 [(E)-3,4'-STILBENDIOL] | 6.9 (≈ 32.5 µM) | 1.1 (≈ 5.18 µM) | 23 (≈ 108 µM) | 0.2 | < 0.1 | – | – | – | –
Nc1ccc(/C=C/c2ccccc2)cc1 [(E)-4-STYRYLANILINE] | 4.4 (≈ 22.5 µM) | 11.4 (≈ 58.4 µM) | 16 (≈ 81.9 µM) | 2.6 | 0.7 | 46 | 24 | 65 | 78
COc1cccc(/C=C/c2ccc(O)cc2)c1 [(E)-5-METHOXY-4'-STILBENOL] | 26 (≈ 115 µM) | 24 (≈ 106 µM) | 21 (≈ 92.8 µM) | 0.9 | 1.1 | – | – | – | –
Oc1ccc(/C=C/c2ccc(O)cc2)cc1 [TRANS-4,4'-DIHYDROXYSTILBENE] | > 100 | 1.2 (≈ 5.65 µM) | 6.8 (≈ 32 µM) | < 0.1 | 0.2 | – | – | – | –

From ChEMBL document CHEMBL3734660, “Inhibitory effect of cytotoxic stilbenes related to resveratrol on the expression of the VEGF, hTERT and c-Myc genes” (Eur J Med Chem, 2015)
